From PubChem BioAssay
ARFGAP1 inh = rat ARFGAP1 inhibition. Arfgap1-stimulated ARF1 GTP hydrolysis, GDP FP detection. inhibition, % at 16.5 µM. hit rate 0.26% among 360,000. AID 651572;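 active = inhibition above a per-plate limit, mean inhibition of low control wells plus 3 SD, cut at about 25% in these data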
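Material – truncated rat Arfgap1 GAP domain · Buffer or medium – HEPES-based buffer, pH 7.5 · Reagent – human ARF1(Δ1-17)-GTP substrate · Dosing – 16.5 µM single point, 1.26% DMSO · Schedule – GTP hydrolysis reaction 2 h at 25 °C · Technique – GDP detection by fluorescence polarization · Benchmarks – No-Arfgap1 wells (100%) versus DMSO full-reaction wells (0%) · Repeats – single replicate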
ASAP1 inh = ASAP1 ArfGAP inhibition; ASAP1-stimulated ARF1 GTP hydrolysis, GDP FP detection; inhibition, % at 16.5 µM; hit rate 0.19% among 360,000; AID 624377; in the data active = inhibition above about 25%
EBNA-1 inh = blocks EBNA-1 binding to DNA. EBNA-1 DNA binding, fluorescence polarization. inhibition, % at 14.8 µM. hit rate 0.34% among 300,000; in the data active = inhibition above about 28%
ZTA DNA inh = blocks Epstein-Barr virus ZTA, an EBNA-1 counter-screen. P03206. ZTA-DNA binding, fluorescence polarization. inhibition, % at 11 µM. hit rate 0.15% among 320,000; in the data active = inhibition above about 33%
ARFGAP1 confirm = confirmation of rat ARFGAP1 inhibitors; hit rate 30% among 890; ARFGAP1-stimulated ARF1 GTP hydrolysis, GDP tracer FP; AID 651608; inhibition, % at 16.5 µM; shares compounds with ARFGAP1 inh;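 active = average inhibition over triplicates above the hit cutoff set in the earlier primary screen, cut at about 25% in these data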
A number is an active result; n = inactive; x = no result given. Rows were chosen to be rich in hits. Some 0.75% of all compounds tested hit in one or more screens of this group.

SMILES	ARFGAP1 inh	ASAP1 inh	EBNA-1 inh	ZTA DNA inh	ARFGAP1 confirm
COc1cc(NC(=O)COC(=O)/C=C/c2ccc(OC)c(OC)c2)cc(OC)c1	n	n	n	n	x
CCN(CC)c1ccc(C=Nc2ccccc2)c(O)c1	n	n	n	n	x
CC(C(=O)Nc1nc(-c2ccc(F)c(F)c2)cs1)N1C(=O)C2CC=CCC2C1=O (configuration not stated)	27	n	x	n	n
CCC(C)C(=O)Nc1cc(OC)c(OC)cc1C(=O)O (configuration not stated)	28	n	n	n	n
Cc1cc(C)c(S(=O)(=O)N2C[C@H]3CON(C)[C@H]3C[C@H]2c2ccc(-n3ccnc3)cc2)c(C)c1	n	n	x	x	x
CCOc1ccc(CCN2C(=S)N([C@@H](Cc3ccc(O)cc3)CN3CCC[C@@H]3CN3C(=S)NC[C@@H]3Cc3ccc(O)cc3)C[C@@H]2Cc2ccc(O)cc2)cc1	25.8	n	x	x	n
O=C1CC(N2CCC(c3nc4ccccc4s3)CC2)C(=O)N1Cc1ccccc1 (configuration not stated)	37	n	n	n	n
Cc1ccc(-n2nc3ccc(NC(=O)c4ccco4)cc3n2)cc1	30.1	n	n	n	n
CCOc1ccc(NC(=S)N=Nc2c(O)[nH]c3ccccc23)cc1	27.0	n	n	n	n
COc1ccc(Br)cc1S(=O)(=O)Nc1cccc(C)n1	n	n	n	n	x
